Data from the EternaBench riboswitch data.

System: MS2 coat protein
Assay: apparent Kd, MS2 coat protein; higher = weaker binding; RNA-MaP array; FMN 200 µM where present
Procedure, shortened: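 Apparent Kd: the median of filtered binding-curve fits from single clusters. Designs were transcribed on Illumina sequencing-chip clusters by stalled E. coli RNA polymerase and titrated with SNAP-549-labelled MS2 coat protein from 0.7 or 1.5 nM, doubling to 3 µM, in 100 mM Tris-HCl pH 7.5, 80 mM KCl, 4 mM MgCl2, BSA, DTT, yeast tRNA and Tween-20. Each series ran without and then with constant ligand, and green signal was normalised to red-channel RNA signal and control-cluster median Fmax.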

[1] = designed as: ON switch for flavin mononucleotide, no ligand
[2] = ligand present: flavin mononucleotide, designed as: ON switch for flavin mononucleotide
[3] = designed as: OFF switch for flavin mononucleotide, no ligand
[4] = ligand present: flavin mononucleotide, designed as: OFF switch for flavin mononucleotide

Row | Sequence | apparent Kd [1] | apparent Kd [2] | apparent Kd [3] | apparent Kd [4]
1 | GGUGCACGCACAGGAUAUCCGGCGGAGCUCGUCGGAGAAGGGUGACAUGAGGAUCACCCAUGUACGUGCAGCCAAGUUUGAGAG | 66.9 nM | 39.3 nM |  | 
2 | UUCACGUAUAUAGGAUAUGCGGGCAAAUAACGCGCAGAAGGAUAUACAUGAGGAUCACCCAUGUAUUGAGACCUCAUACGCCGC |  |  | 7.47 nM | 9.38 nM
3 | AUGCAACAUGAGGAUCACCCAUGUGAGGAUAUCGUAUAAUACUGUUGAAAUAUUUAGACGAGAAGGCACACCGU |  |  | 29.7 nM | 47.3 nM
4 | AAACGGAUCCGCGGUUGAUGCUAACUAGAAGGGCAGGUCACAUGAGGAUCACCCAUGUAGUAUAUGUAGGAUAUAGGAAGCGUG | 140 nM | 26.9 nM |  | 
5 | CGCUAUGACAUAGGAUAUUGGUACAUGAGGAUCACCCAUGUCAACUAUGGAAUAGAAUUAGUUGACAAGAAGGAUGUGGUAGCG | 47.2 nM | 10.3 nM |  | 
6 | UGUCAGAUGGUAGGAUAUCCAUAUCGCGUGUCCCUUUCCUAACAUGAGGAUCACCCAUGUCGGUGGGAGAAGGGCCGUAUGGUG |  |  | 13.2 nM | 12.1 nM
7 | UUAGGCUUCUAGAAGGCAGUCCAGCUGGAGGACUGAGGAUAUAGGCACCUAACAUGAGGAUCACCCAUGUUAGUGAUUCCUCAA |  |  | 38.7 nM | 73 nM
8 | UCGGCGCGAGGAUAUGCGGCUGCUGCUUCGGGCCGUGGCGUACAUGAGGAUCACCCAUGUAGAAGGCGCGCCGC |  |  | 13.1 nM | 14.1 nM
9 | AUUAUGUUAGGAUAUGCUUAUGGUGGAUAAUCAGAUAUGAUGCAGAAGGGACAUGAGGAUCACCCAUGUACUGU |  |  | 20.8 nM | 23.6 nM
10 | UGGUGACGUGUAGGAUAUGGAGGUGGGUUUUGGCCAGAAGGACAUGAGGAUCACCCAUGUGGUAGAGGGUUGGCGGCGGCCCGU |  |  | 16.9 nM | 15.1 nM
11 | AAAAAGUGAGGAUAUGCUGCUCGUCACUUGCGUGAUGAGUAGCAGAAGGCACAUGAGGAUCACCCAUGUAAAGA |  |  | 39 nM | 49.7 nM
12 | UUGGCUAAACCUCAGAGUACCACAUGAGGAUCACCCAUGUGGAGAAGGGACUUUGUACCGUUGAGUCAGGAUAUUCAUUGGGUA |  |  | 5.17 nM | 7.35 nM
13 | AUACCUUAUGAGAAGGCGGUCAUGAAACAUGAUCGAGGAUAUCAUGUAAACAUGAGGAUCACCCAUGUAUGGGUAUUAUGGUAA | 44.8 nM | 10.2 nM |  | 
14 | UUUACUUACGAAGGAUAUGGUUACAUGAGGAUCACCCAUGUAUGUAUAUUGAUCUAGUAUUUUAACCAGAAGGUCGUGAUUAUU |  |  | 31.8 nM | 46.9 nM
15 | UAUAUAUAGUAAGGAUAUGUAUUUAUUUUAUUAACAGAAGGUACUGACAUGAGGAUCACCCAUGUUUUAGUGUGGGCAUGUAGA |  |  | 103 nM | 146 nM
16 | CGGCUGCUACGCCAGCUCGACGCACAGGAUAUGCUGUUACAUGAGGAUCACCCAUGUGGCCAAGAGCAGAAGGGUGAUUCGCGA | 33.6 nM | 35 nM |  | 
17 | GGGUACAUCGGAGGAUAUCAUGUAAAUACAUGAGGAUCACCCAUGUCGAUGGAGACAUCGGAGAUUGAGAAGGCCGGUGUACCG | 165 nM | 9.9 nM |  | 
18 | ACCGCACAUGAGGAUCACCCAUGUCAGGAUAUACAAGAAAAUCAGGCUAAUGCCUGAAGUAGAAGGGACGAGGA |  |  | 22.4 nM | 14.2 nM
19 | GGCUUAAACACAGGAUAUGGCCUCAGAGUAAGGCCAGAAGGGUGAAGUUCUCAUACAUGAGGAUCACCCAUGUCAAGGAGGCUA | 521 nM | 204 nM |  | 
20 | UAUAUAUAGUAAGGAUAUGUAACUAUUUUAUAAACAGAAGGUACUGACAUGAGGAUCACCCAUGUUUUAGUGUGGGCAUGUAGA |  |  | 86.7 nM | 136 nM
